In paper PMC11604526 (Cell Reports Medicine, 2024):
Entries after “also recorded” stand apart in the source; their conditions may differ.

How the values were obtained:
[1] = tested on: layer 5 peri-infarct pyramidal neurons; assay: Whole-cell recordings in acute brain slices from treated mice; type: in vivo, mouse; conditions: intranasal administration
[2] = tested on: rats subjected to tMCAO; assay: Morris water maze after tMCAO; type: in vivo; conditions: rat tMCAO, intranasal days 5-11
Outline: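 Rats were habituated to the maze (180 cm diameter, opacified water, drained daily) 1 day beforehand. In learning trials, rats swam up to 60 s to reach a hidden platform 1.2 cm below the surface. A probe trial without the platform ran 24 h after the last learning trial. Swimming was recorded by overhead video tracking.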

[3] = molecular target: GAT-1 (Mus musculus, UniProt P31648); assay: 3H-GABA uptake assay in cultured neurons; type: cell-based; conditions: 1 h drug preincubation; 10 nM 3H-GABA + 30 μM GABA, 37°C 1 h; n = 5
Outline: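 Primary cortical neurons from E16 mice were grown on poly-L-ornithine in Neurobasal with 2% B27. Cells were rinsed twice in 37°C HBSS, equilibrated 10 min, then preincubated 1 h in drug-containing HBSS. Uptake was started with 3H-GABA (10 nM final) plus unlabeled GABA (30 μM final), 37°C for 1 h. It was stopped by three ice-cold HBSS washes, solubilised in 0.1 M NaOH, and read by scintillation counting plus BCA protein assay. Analysis used a two-tailed t test.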

[4] = tested on: extracellular GABA ([GABA]o); assay: Extracellular GABA after tMCAO; type: in vivo, rat; conditions: intranasal delivery; Figure 6F; n = 5
[5] = tested on: infarct volume; assay: Infarct volume; type: in vivo; conditions: Nissl staining 12 days after stroke; n = 8
Outline: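 Coronal 40 μm vibratome sections were stained in Nissl solution at 40°C for 10 min. Infarct size was measured on microscope images.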

[6] = tested on: mice; assay: Conditioned place preference; type: in vivo, mouse; conditions: n = 10
Outline: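 During pretest and test, mice had free access to both chambers for 15 min. Vehicle-group mice received vehicle injections morning and afternoon; all other steps matched the compound group. Apparatus was cleaned with 75% alcohol after each pretest, training and test session.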

[7] = tested on: pyramidal neurons in the peri-infarct cortex; assay: Fiber photometry of GCaMP6s Ca2+ signal; type: in vivo, mouse; conditions: intranasal administration; Figures S6F, S6G
Outline: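 AAV-CaMKII-GCaMP6s was injected into the peri-infarct cortex (AP 0, ML −2.0, DV −1.3 mm from bregma). An optical fibre (230 μm OD, 0.37 NA) was implanted at the same site. GCaMP6s fluorescence was excited with a 488 nm LED at 20 μW at the fibre tip and recorded by fibre photometry.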

[8] = tested on: mice; assay: Open field test; type: in vivo, mouse; conditions: 5 min; n = 14
[9] = tested on: extracellular GABA ([GABA]o); assay: Extracellular GABA in peri-infarct cortex; type: in vivo, mouse; conditions: intranasal administration; Figure S6A; n = 5
Outline: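 A CMA7 microdialysis probe was placed in peri-infarct cortex (AP 0, ML −0.65, DV −1.5 mm from bregma). It was perfused at 1 μL/min with bicarbonate-buffered saline containing 10 mM glucose. Dialysate was collected in 20-min fractions over 2 h, and the second fraction was analysed. GABA was measured by ELISA (activator, 37°C for 15 min in the dark, stop solution, A450).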

[10] = tested on: GAT-1; assay: 3H-GABA uptake in HEK293 cells overexpressing GAT-1; type: cell-based; conditions: n = 5
Outline: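 HEK293 cells were kept in MEM with 10% FBS and transduced with lentiviral GAT-1-EGFP. These GAT-1-overexpressing cells were incubated with peptide (100 nM), or with the mutant control peptide at the same concentration, before 3H-GABA uptake was measured.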

[11] = molecular target: GAT-1-Synt1A interaction (Rattus norvegicus, UniProt P23978); assay: Co-IP of Synt1A-GAT-1 complexes after tMCAO; type: in vivo; conditions: intranasally given days 5-11 after stroke
Outline: (§1)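 Dissected tissue was lysed on ice for 30 min in ice-cold RIPA buffer (50 mM Tris-HCl pH 7.4, 150 mM NaCl, 1 mM EDTA, 1% NP-40, 0.1% SDS, 0.5% deoxycholate, protease inhibitors). Lysates were spun at 12,000 ×g for 15 min at 4°C, and supernatant was precleared 1 h at 4°C with protein G magnetic beads before co-IP. Blots were probed with anti-GAT-1 (1:4000) and anti-syntaxin1A (1:4000).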

[12] = Concentration of ZLQ-3-1 in brain tissue; type: in vivo, rat; conditions: intranasal delivery; brain homogenate, LC-MS/MS
Outline: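 Brain tissue was quantified by LC-MS/MS with verapamil run alongside. The test compound eluted at 1.45 min and verapamil at 1.65 min.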

[13] = tested on: rats subjected to tMCAO; assay: Sensorimotor function after tMCAO; type: in vivo; conditions: rat tMCAO, intranasal days 5-11 after stroke
Outline: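 For grid walking, rats walked 5 min on a wire grid 60 cm high. For the cylinder task, rats explored a cylinder (30 cm tall, 20 cm diameter) for 5 min. For sticky tape, rats were handled 30 min/day for 3 days first. Ratio of interest = seconds attending to stimulus/30, averaging the best two trials. Sticky-tape ratio = left forepaw ratio/right forepaw ratio.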

[14] = tested on: mice with photothrombotic stroke; assay: Motor function; type: in vivo, mouse
Outline: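 Photothrombotic stroke was induced with rose bengal, holding body temperature at 37 ± 0.5°C. For grid walking, each mouse walked freely for 5 min on a wire grid 50 cm high. For the cylinder task, mice explored a clear cylinder (15 cm tall, 10 cm diameter) for 5 min, and only rears with both forelimbs clearly visible were timed. Tests ran 7 days before stroke and at set days after stroke.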

[15] = molecular target: GAT-1-Synt1A complex (Mus musculus, UniProt P31648); type: in vivo; conditions: intranasally given days 5-11 after photothrombotic stroke; n = 5
Outline: as §1

[16] = 5 mg/kg intranasally days 5-11 after stroke, test day 12

Substance: Glucose-D-Arg-Dmt-Cha-D-Lys-D-Arg-NH2 [ZLQ-3-1]
- stroke-induced increase in tonic inhibition ([1]; Figures S6B, S6C): reversed stroke-induced increases
- inhibitory synaptic transmission (sIPSC) ([1]; Figures S6D, S6E): increased inhibitory synaptic transmission
- swimming speed [2]: did not affect swimming speed
- target entries in the probe test [2]: increased target entries
- time spent in target quadrant in the probe test [2]: increased
- latency (time to reach the platform) ([2]; training trials): significantly decreased latency
- 3H-GABA uptake in cultured neurons [3]: significantly increased ^3H-GABA uptake
- stroke-induced increase in [GABA]o in the peri-infarct cortex [4]: reversed
- infarct volume [5]: did not change infarct volume
- conditioned place preference [6]: did not affect
- stroke-induced decline in cortical excitability, WT mice [7]: prevented stroke-induced decline in cortical excitability
- locomotor activity (open field test: total distance, velocity) [8]: did not affect locomotor activity
- stroke-induced increase in extracellular GABA [9]: reversed stroke-induced increases in extracellular GABA
- reuptake of GABA by GAT-1, HEK293 cells overexpressing GAT-1 [10]: did not directly affect the reuptake of GABA by GAT-1
- stroke-induced GAT-1-Synt1A interaction in the hippocampus [11]: reversed stroke-induced GAT-1-Synt1A interaction
- stroke-induced GAT-1-Synt1A interaction in the peri-infarct cortex [11]: reversed stroke-induced GAT-1-Synt1A interaction
- brain exposure of ZLQ-3-1 (time course of concentrations in brain tissue) [12]: rapid and long-lasting brain exposure; also recorded: high brain exposure
- foot faults in the grid-walking task [13]: decreased foot faults
- forelimb sticky-tape ratio in modified sticky-tape test [13]: increased forelimb sticky-tape ratio
- forelimb symmetry index in the cylinder task [13]: decreased
- somatosensory and motor functions ([13]; tests days 4, 12, 19, 26): significantly improved somatosensory and motor functions
- impairment of motor functions, intranasal 5 mg/kg [14, 16]: attenuated the impairment of motor functions
- motor functional recovery of ZLQ-3-1-treated versus ZLQ-3-treated mice [14, 16]: better motor functional recovery than ZLQ-3-treated mice
- impairment of motor functions, intraperitoneal dosing ([14]; 2.5, 5, 10, or 20 mg/kg i.p. days 5-11 after stroke, test day 12): attenuated the impairment of motor functions dose dependently
- long-term motor functional recovery, WT mice ([14]; intranasal treatment days 5-11 after stroke, Figure S5K): long-lasting motor functional recovery effects
- stroke-induced GAT-1-Synt1A interaction, intranasal dosing [15]: reversed stroke-induced GAT-1-Synt1A interaction
